Data from ChEMBL document CHEMBL1629690, “Development of hexadecyloxypropyl tenofovir (CMX157) for treatment of infection caused by wild-type and nucleoside/nucleotide-resistant HIV” (Antimicrob Agents Chemother, 2010).
pEC50: −log10 of the molar value.

Tests used:
[1] = test system: Human immunodeficiency virus 1; experiment: Antiviral activity against HIV1 isolate 166 harboring reverse transcriptase L74V mutant gene obtained as site-directed mutant of NL4-3 by phenosense assay relative to wild type; format: functional
Method in brief: (§1)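 Recombinant-virus PhenoSense HIV assay run on a panel of 30 NRTI-resistant HIV-1 mutants and two wild-type viruses. Each virus is tested across increasing drug concentrations to give an inhibition curve and EC50. Fold change is the test recombinant EC50 divided by the EC50 of the drug-sensitive wild-type reference virus.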

[2] = test system: Human immunodeficiency virus 1; experiment: Antiviral activity against HIV1 isolate 180 harboring reverse transcriptase K65R mutant gene obtained as site-directed mutant of NL4-3 by phenosense assay relative to wild type; format: functional; method in brief: as §1
[3] = test system: Human immunodeficiency virus 1; experiment: Antiviral activity against HIV1 1617-1 harboring reverse transcriptase 69K/70G/75I/77L/116Y/151M/184V mutant gene infected in human PBMC by ELISA; format: functional, organism-based; settings: Human immunodeficiency virus 1, 1617-1
Method in brief: (§2)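 Fresh PBMCs pooled from at least two HIV- and HBV-seronegative donors, stimulated with PHA 4 μg/ml for 48–72 h and kept in rhIL-2 20 U/ml. Seeded at 5 × 10^4 cells/well and infected with RT-mutant HIV-1 clones at MOI ~0.1. Nine compound concentrations, triplicate wells, 7-day incubation. EC50 reported as mean ± SD of one to three independent experiments.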

[4] = test system: Human immunodeficiency virus 1; experiment: Antiviral activity against HIV1 isolate 070 harboring reverse transcriptase 65R/S68G mutant gene by phenosense assay relative to wild type; format: functional; method in brief: as §1
[5] = test system: Human immunodeficiency virus 1; experiment: Antiviral activity against HIV1 isolate 157 harboring reverse transcriptase L74V/M184V mutant gene by phenosense assay; format: functional, organism-based; settings: Human immunodeficiency virus 1, isolate 157; method in brief: as §1
[6] = test system: Human immunodeficiency virus 1; experiment: Antiviral activity against HIV1 isolate 192 harboring reverse transcriptase M41L/T215Y mutant gene by phenosense assay relative to wild type; format: functional; method in brief: as §1
[7] = test system: Human immunodeficiency virus 1; experiment: Antiviral activity against HIV1 isolate 174 harboring reverse transcriptase M184V mutant gene obtained as site-directed mutant of NL4-3 by phenosense assay; format: functional, organism-based; settings: Human immunodeficiency virus 1, isolate 174; method in brief: as §1
[8] = test system: Human immunodeficiency virus 1; experiment: Antiviral activity against HIV1 isolate 194 harboring reverse transcriptase M41L/T215Y/M184V mutant gene by phenosense assay; format: functional, organism-based; settings: Human immunodeficiency virus 1, isolate 194; method in brief: as §1
[9] = test system: Human immunodeficiency virus 1; experiment: Antiviral activity against HIV1 isolate 058 harboring reverse transcriptase M41L/D67N/K70R/L210W/T215F/K219Q mutant gene by phenosense assay relative to wild type; format: functional; method in brief: as §1
[10] = test system: Human immunodeficiency virus 1; experiment: Antiviral activity against HIV1 isolate 061 harboring reverse transcriptase M41L/D67N/K70R/M184V/L210W/T215Y/K219E mutant gene by phenosense assay relative to wild type; format: functional; method in brief: as §1
[11] = test system: Human immunodeficiency virus 1; experiment: Antiviral activity against HIV1 isolate 070 harboring reverse transcriptase 65R/S68G mutant gene by phenosense assay; format: functional, organism-based; settings: Human immunodeficiency virus 1, isolate 070; method in brief: as §1
[12] = test system: Human immunodeficiency virus 1; experiment: Antiviral activity against HIV1 isolate 071 harboring reverse transcriptase 65R/S68N/184V mutant gene by phenosense assay; format: functional, organism-based; settings: Human immunodeficiency virus 1, isolate 071; method in brief: as §1
[13] = test system: Human immunodeficiency virus 1; experiment: Antiviral activity against HIV1 isolate 153 harboring reverse transcriptase L74V mutant gene by phenosense assay relative to wild type; format: functional; method in brief: as §1
[14] = test system: Human immunodeficiency virus 1; experiment: Antiviral activity against HIV1 isolate 211 harboring reverse transcriptase D67N/K70R/T215F/K219E/M184V mutant gene by phenosense assay relative to wild type; format: functional
Method in brief: (§3)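 PhenoSense HIV recombinant virus assay: patient-derived HIV-1 with major NRTI resistance mutations tested against increasing drug concentrations to give inhibition curves. EC50 is the concentration giving 50% inhibition. Fold change is the test recombinant EC50 divided by the EC50 of a drug-sensitive wild-type reference virus. Panel of 30 NRTI-resistant isolates plus two wild-type viruses.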

[15] = test system: Human immunodeficiency virus 1; experiment: Antiviral activity against HIV1 4755-5 harboring reverse transcriptase 41L/44D/67N/69D/118I/210W/215Y/184V mutant gene infected in human PBMC by ELISA; format: functional, organism-based; settings: Human immunodeficiency virus 1, 4755-5; method in brief: as §2
[16] = test system: Human immunodeficiency virus 1; experiment: Antiviral activity against HIV1 isolate 220 harboring reverse transcriptase K70E/M184V mutant gene by phenosense assay; format: functional, organism-based; settings: Human immunodeficiency virus 1, isolate 220; method in brief: as §3
[17] = test system: Human immunodeficiency virus 1; experiment: Antiviral activity against HIV1 isolate 063 harboring reverse transcriptase M41L/D67N/K70R/M184V/L210W/T215Y/K219E mutant gene by phenosense assay; format: functional, organism-based; settings: Human immunodeficiency virus 1, isolate 063; method in brief: as §1
[18] = test system: Human immunodeficiency virus 1; experiment: Antiviral activity against HIV1 isolate 160 harboring reverse transcriptase S68G/V75(I/T)/F77L/Y115F/F116Y /Q151M mutant gene by phenosense assay; format: functional, organism-based; settings: Human immunodeficiency virus 1, isolate 160; method in brief: as §1
[19] = test system: Human immunodeficiency virus 1; experiment: Antiviral activity against HIV1 isolate 203 harboring reverse transcriptase M41L/L210W/T215Y/M184V mutant gene by phenosense assay; format: functional, organism-based; settings: Human immunodeficiency virus 1, isolate 203; method in brief: as §3
[20] = test system: Human immunodeficiency virus 1; experiment: Antiviral activity against HIV1 isolate 058 harboring reverse transcriptase M41L/D67N/K70R/L210W/T215F/K219Q mutant gene by phenosense assay; format: functional, organism-based; settings: Human immunodeficiency virus 1, isolate 058; method in brief: as §1
[21] = test system: Human immunodeficiency virus 1; experiment: Antiviral activity against HIV1 isolate 063 harboring reverse transcriptase M41L/D67N/K70R/M184V/L210W/T215Y/K219E mutant gene by phenosense assay relative to wild type; format: functional; method in brief: as §1
[22] = test system: Human immunodeficiency virus 1; experiment: Antiviral activity against HIV1 71361-1 harboring reverse transcriptase 65R mutant gene infected in human PBMC by ELISA; format: functional, organism-based; settings: Human immunodeficiency virus 1, 71361-1; method in brief: as §2
[23] = test system: Human immunodeficiency virus 1; experiment: Antiviral activity against HIV1 isolate 067 harboring reverse transcriptase A62V/D67G/T69SVG/V75I/T215I mutant gene by phenosense assay; format: functional, organism-based; settings: Human immunodeficiency virus 1, isolate 067; method in brief: as §1
[24] = test system: Human immunodeficiency virus 1; experiment: Antiviral activity against HIV1 NL 4-3 expressing wild type reverse transcriptase infected in human PBMC by ELISA; format: functional, organism-based; settings: Human immunodeficiency virus 1, NL 4-3
Method in brief: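 Fresh donor PBMCs, HIV- and HBV-seronegative, were stimulated with 4 μg/ml PHA for 48 to 72 h and kept on 20 U/ml rhIL-2. Cells pooled from at least two donors were seeded at 5 × 10^4 per well and infected at MOI ~0.1. Nine compound concentrations were run in triplicate wells for 7 days.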

[25] = test system: Human immunodeficiency virus 1; experiment: Antiviral activity against HIV1 isolate 162 harboring reverse transcriptase A62V/V75I/F77L/Y115F/F116Y/Q151M/M184V mutant gene by phenosense assay relative to wild type; format: functional; method in brief: as §1
[26] = test system: Human immunodeficiency virus 1; experiment: Antiviral activity against HIV1 isolate 160 harboring reverse transcriptase S68G/V75(I/T)/F77L/Y115F/F116Y /Q151M mutant gene by phenosense assay relative to wild type; format: functional; method in brief: as §1
[27] = test system: Human immunodeficiency virus 1; experiment: Antiviral activity against HIV1 isolate 217 harboring reverse transcriptase D67N/K70E/M184V mutant gene by phenosense assay relative to wild type; format: functional; method in brief: as §3
[28] = test system: Human immunodeficiency virus 1; experiment: Antiviral activity against HIV1 isolate 206 harboring reverse transcriptase D67N/K70R mutant gene by phenosense assay; format: functional, organism-based; settings: Human immunodeficiency virus 1, isolate 206; method in brief: as §3
[29] = test system: Human immunodeficiency virus 1; experiment: Antiviral activity against HIV1 isolate 071 harboring reverse transcriptase 65R/S68N/184V mutant gene by phenosense assay relative to wild type; format: functional; method in brief: as §1
[30] = test system: Human immunodeficiency virus 1; experiment: Antiviral activity against HIV1 isolate 217 harboring reverse transcriptase D67N/K70E/M184V mutant gene by phenosense assay; format: functional, organism-based; settings: Human immunodeficiency virus 1, isolate 217; method in brief: as §3

Row | Structure (SMILES) | fold change (FC) [1] | fold change (FC) [2] | pEC50 [3] | fold change (FC) [4] | pEC50 [5] | fold change (FC) [6] | pEC50 [7] | pEC50 [8] | fold change (FC) [9] | fold change (FC) [10] | pEC50 [11] | pEC50 [12] | fold change (FC) [13] | fold change (FC) [14] | pEC50 [15] | pEC50 [16] | pEC50 [17] | pEC50 [18] | pEC50 [19] | pEC50 [20] | further results
1 | C[C@H](Cn1cnc2c(N)ncnc21)OCP(=O)(O)O [TENOFOVIR ANHYDROUS] | 0.69 | 2 | < 5.19 | 1.7 | 6.64 | 1.8 | 6.39 | 6.00 | 3.5 | 2.2 | 5.89 | 6.03 | 0.62 | 0.91 | 5.27 | 6.33 | 5.77 | 5.77 | 6.12 | 5.57 | fold change (FC) [21]: 2.2; pEC50 [22]: < 5.10; pEC50 [23]: 4.77; pEC50 [24]: 6.52; fold change (FC) [25]: 1.4; fold change (FC) [26]: 2.3; fold change (FC) [27]: 0.64; pEC50 [28]: 5.70; fold change (FC) [29]: 1.2; pEC50 [30]: 6.30
2 | CCCCCCCCCCCCCCCCOCCCOP(=O)(O)CO[C@H](C)Cn1cnc2c(N)ncnc21 [TENOFOVIR EXALIDEX] | 0.8 | 2.6 | 8.30 | 1.9 | 9.18 | 2.1 | 8.92 | 8.54 | 4.6 | 2.1 | 8.44 | 8.57 | 0.66 | 1 | 8.51 | 8.89 | 8.28 | 8.43 | 8.72 | 8.07 | fold change (FC) [21]: 2.8; pEC50 [22]: 7.89; pEC50 [23]: 7.24; pEC50 [24]: 8.82; fold change (FC) [25]: 1.6; fold change (FC) [26]: 2; fold change (FC) [27]: 0.78; pEC50 [28]: 8.25; fold change (FC) [29]: 1.5; pEC50 [30]: 8.82
